Results as given in ChEMBL document CHEMBL5034002, “Benzoheterocyclic Oxime Carbamates Active against Mycobacterium tuberculosis: Synthesis, Structure-Activity Relationship, Metabolism, and Biology Triaging” (J Med Chem, 2021).
Converted amounts (≈) assume the structure as drawn. The source made the active and inactive calls. The calls are words filed in the database; no cut-off is given here.

What was measured:
[1] = test system: Mycobacterium tuberculosis; assay: Antitubercular activity against Mycobacterium tuberculosis H37RvMA incubated for 14 days in GAST/FE medium by Alamar blue assay; assay type: functional; settings: 336 h, time 14 day
Outline: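 Mtb H37RvMa grown in GAST/Fe medium, 14 day incubation with compound, growth read by Alamar Blue.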

[2] = test system: CHO; assay: Cytotoxicity against CHO cells; assay type: cell-based; settings: Cricetulus griseus
Outline: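 Cytotoxicity measured on Chinese hamster ovary (CHO) cells.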

[3] = test system: Mycobacterium tuberculosis; assay: Antitubercular activity against Mycobacterium tuberculosis H37RvMA infected in THP-1 cells assessed as intracellular bacterial growth at 10 uM measured over 6 days; assay type: functional, organism-based; settings: time 6.0 day
Outline: (§1)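 THP-1 macrophages infected in vitro with Mtb H37RvMa, then treated with compound over 6 days (10 μM, or increasing concentrations up to 80 μM). Intracellular bacterial growth was compared with untreated control at day 6 post treatment by one-way ANOVA with Dunnett's test.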

[4] = Stability in human liver microsomes assessed as compound remaining after 30 mins; assay type: ADME, Microsome; settings: read-out: Stability
[5] = test system: Staphylococcus aureus; assay: Antibacterial activity against Staphylococcus aureus ATCC 25923; assay type: functional
[6] = test system: Klebsiella pneumoniae; assay: Antibacterial activity against Klebsiella pneumoniae BAA-1705; assay type: functional; settings: ATCC BAA-1705
[7] = Kinetic solubility of the compound in pH 6.5; assay type: physicochemical; settings: buffer, read-out: Kinetic_solubility
[8] = test system: Escherichia coli; assay: Antibacterial activity against Escherichia coli ATCC 25922; assay type: functional
[9] = test system: Pseudomonas aeruginosa; assay: Antibacterial activity against Pseudomonas aeruginosa ATCC 27853; assay type: functional
[10] = Stability in rat liver microsomes assessed as compound remaining after 30 mins; assay type: ADME, Microsome; settings: read-out: Stability
[11] = test system: Enterobacter cloacae; assay: Antibacterial activity against Enterobacter cloacae; assay type: functional
[12] = Stability in mouse liver microsomes assessed as compound remaining after 30 mins; assay type: ADME, Microsome; settings: read-out: Stability
[13] = test system: Mycobacterium tuberculosis; assay: Antitubercular activity against Mycobacterium tuberculosis H37RvMA incubated for 14 days in 7H9/OHADC medium by Alamar blue assay; assay type: functional; settings: 336 h, time 14 day
[14] = test system: Acinetobacter baumannii; assay: Antibacterial activity against Acinetobacter baumannii ATCC 19606; assay type: functional
[15] = test system: Mycobacterium tuberculosis; assay: Drug degradation in Mycobacterium tuberculosis H37RvMA at 0.1 uM incubated over 96 hrs by LC-MS/MS analysis; assay type: functional, organism-based
Outline: (§2)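 Compound at 0.1 μM in 7H9/OADC medium was added to log-phase Mtb H37RvMa culture and sampled over 96 h, earliest at 3 h. Controls were heat-killed culture and sterile medium. Analysis by LC-MS/MS as analyte/internal standard peak area ratio, expressed as % of mean time-zero ratio. One-way ANOVA with Dunnett's test against medium control at each time point.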

[16] = Stability in human liver S9 fraction assessed as compound remaining after 40 mins; assay type: ADME, subcellular; settings: read-out: Stability
[17] = biological target: Voltage-gated inwardly rectifying potassium channel KCNH2 (Homo sapiens, UniProt Q12809); assay: Inhibition of human ERG by Ionworks electrophysiology assay
Outline: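 hERG inhibition measured by electrophysiology on IonWorks HT.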

[18] = test system: Mycobacterium tuberculosis; assay: Drug degradation in Mycobacterium tuberculosis H37RvMA assessed as compound hydrolysis at 0.1 uM incubated over 96 hrs by LC-MS/MS analysis; assay type: functional, organism-based; outline: as §2
[19] = test system: Mycobacterium tuberculosis; assay: Antitubercular activity against Mycobacterium tuberculosis H37RvMA infected in THP-1 cells assessed as intracellular bacterial growth at 80 uM measured over 6 days; assay type: functional, organism-based; settings: time 6.0 day; outline: as §1
[20] = test system: Mycobacterium tuberculosis; assay: Antitubercular activity against Mycobacterium tuberculosis H37RvMA infected in THP-1 cells assessed as intracellular bacterial growth measured over 6 days; assay type: functional, organism-based; settings: dose 10-80 µM, time 6.0 day; outline: as §1

Voltage-gated inwardly rectifying potassium channel KCNH2, sequence (Q12809 whole entry): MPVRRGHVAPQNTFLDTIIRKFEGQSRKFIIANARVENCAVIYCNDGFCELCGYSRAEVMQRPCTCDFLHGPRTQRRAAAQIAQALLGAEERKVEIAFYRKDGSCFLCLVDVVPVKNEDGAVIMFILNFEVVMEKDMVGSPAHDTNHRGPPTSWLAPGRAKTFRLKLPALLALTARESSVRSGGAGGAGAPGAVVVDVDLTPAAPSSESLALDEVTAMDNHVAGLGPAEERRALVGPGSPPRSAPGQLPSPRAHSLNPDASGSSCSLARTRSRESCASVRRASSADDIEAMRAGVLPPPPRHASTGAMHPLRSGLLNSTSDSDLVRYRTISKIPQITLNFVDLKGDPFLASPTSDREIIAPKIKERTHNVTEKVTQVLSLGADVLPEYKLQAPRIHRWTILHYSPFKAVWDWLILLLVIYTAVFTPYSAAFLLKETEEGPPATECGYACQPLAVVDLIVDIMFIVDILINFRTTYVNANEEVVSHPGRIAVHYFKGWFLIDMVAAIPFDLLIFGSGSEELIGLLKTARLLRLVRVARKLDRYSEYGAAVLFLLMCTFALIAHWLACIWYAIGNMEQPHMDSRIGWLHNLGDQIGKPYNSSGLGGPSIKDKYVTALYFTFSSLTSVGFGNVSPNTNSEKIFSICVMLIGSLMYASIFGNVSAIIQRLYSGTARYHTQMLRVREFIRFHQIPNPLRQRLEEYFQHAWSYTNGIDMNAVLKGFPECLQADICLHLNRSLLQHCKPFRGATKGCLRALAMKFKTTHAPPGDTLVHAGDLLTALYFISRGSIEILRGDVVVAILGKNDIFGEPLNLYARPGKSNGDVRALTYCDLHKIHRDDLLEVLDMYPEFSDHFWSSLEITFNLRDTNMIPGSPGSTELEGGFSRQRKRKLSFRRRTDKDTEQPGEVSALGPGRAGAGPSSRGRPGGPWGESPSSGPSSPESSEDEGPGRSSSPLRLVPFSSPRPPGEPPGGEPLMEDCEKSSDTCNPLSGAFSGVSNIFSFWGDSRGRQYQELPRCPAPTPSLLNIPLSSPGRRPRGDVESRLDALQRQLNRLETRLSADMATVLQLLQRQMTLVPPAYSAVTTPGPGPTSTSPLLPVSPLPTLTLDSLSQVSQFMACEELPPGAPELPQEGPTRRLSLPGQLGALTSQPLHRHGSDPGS

| Structure (SMILES) | MIC [1] | IC50 [2] | also measured |
| --- | --- | --- | --- |
| Cc1nc(/C(=N\O)c2nc3ccccc3s2)no1 | > 160 µM |  |  |
| Cc1ccc2nc(/C(C#N)=N/OS(=O)(=O)N(C)C)oc2c1 | 5 µM (≈ 1.54 µg/mL) |  |  |
| CN(C)C(=O)O/N=C(\C#N)c1nc2cc(Cl)ccc2o1 | < 0.24 µM | > 100 µM |  |
| N#C/C(=N\O)c1nc2ccccc2o1 | > 160 µM |  | Activity [3]: inactive |
| Cc1cccc2oc(/C(C#N)=N/OC(=O)N(C)C)nc12 | < 0.24 µM | > 100 µM |  |
| CCCO/N=C(\C#N)c1nc2ccccc2s1 | > 160 µM |  |  |
| O/N=C(\c1nnc(C(F)(F)F)s1)c1nc2ccccc2s1 | 0.78 µM (≈ 0.258 µg/mL) | 15.6 µM | remaining at 0.5 h [4]: > 99%; MIC [5]: > 125 µM; MIC [6]: > 125 µM; solubility kinetic [7]: 67 µM (≈ 22.1 µg/mL); MIC [8]: > 125 µM; MIC [9]: > 125 µM; remaining at 0.5 h [10]: 86%; MIC [11]: > 125 µM; remaining at 0.5 h [12]: 71%; MIC [13]: 1.2 µM (≈ 0.396 µg/mL); MIC [14]: > 125 µM |
| N#C/C(=N\O)c1ccccn1 | > 50 µM |  | solubility kinetic [7]: 202 µM (≈ 29.7 µg/mL) |
| CN(C)S(=O)(=O)O/N=C(\C#N)c1nc2ccccc2s1 | 0.3 µM (≈ 0.0931 µg/mL) | 91.3 µM |  |
| O/N=C(/c1nc2ccccc2s1)C1CCCCC1 | > 125 µM | 51.6 µM |  |
| O/N=C(\c1ccccc1)c1nc2ccccc2s1 | > 50 µM | > 100 µM |  |
| C/C(=N\O)c1nc2ccccc2s1 | > 125 µM | > 100 µM |  |
| O/N=C/c1nc2ccccc2s1 | > 160 µM |  |  |
| O/N=C(\c1ccc2ncsc2c1)c1nc2ccccc2s1 | > 125 µM | > 50 µM |  |
| N#C/C(=N\OCc1ccccn1)c1nc2ccccc2s1 | > 160 µM |  |  |
| Cc1nnc(/C(=N\O)c2nc3ccccc3s2)s1 | 2.5 µM (≈ 0.691 µg/mL) | 38 µM |  |
| ON=C(c1nc2ccccc2s1)c1nc2ccccc2s1 | 0.8 µM (≈ 0.249 µg/mL) | > 100 µM |  |
| N#C/C(=N\[O-])c1ccccc1.[Na+] | > 50 µM |  | solubility kinetic [7]: 56 µM |
| CN(C)C(=O)O/N=C(\C#N)c1nc2ccccc2[nH]1 | 9.4 µM (≈ 2.42 µg/mL) |  | solubility kinetic [7]: 29 µM (≈ 7.46 µg/mL) |
| NNC(=O)c1ccncc1 [ISONIAZID] | 0.14 µM (≈ 0.0192 µg/mL) |  |  |
| CN(C)C(=O)O/N=C(\C#N)c1nc2ccccc2s1 | < 0.16 µM | > 100 µM |  |
| O/N=C(/c1nc2ccccc2s1)C(F)(F)F | 37 µM (≈ 9.11 µg/mL) |  |  |
| CN(C)C(=O)O/N=C(\C#N)c1nc2cc(F)ccc2o1 | < 0.24 µM |  |  |
| CS(=O)(=O)O/N=C(\C#N)c1nc2ccccc2s1 | 0.5 µM (≈ 0.141 µg/mL) |  |  |
| CON=C(c1nc2ccccc2s1)c1nc2ccccc2s1 | > 125 µM | > 50 µM |  |
| Cc1ccc2nc(/C(C#N)=N/OC(=O)N(C)C)oc2c1 | < 0.16 µM | > 100 µM | Activity [3]: inactive |
| N#C/C(=N\OCc1cccnc1)c1nc2ccccc2s1 | > 160 µM |  |  |
| CO/N=C(\C#N)c1nc2ccccc2s1 | 160 µM (≈ 34.8 µg/mL) |  |  |

| Structure (SMILES) | MIC [1] | IC50 [2] | also measured |
| --- | --- | --- | --- |
| CN(C)C(=O)O/N=C(\C#N)c1nc2ccc(F)cc2o1 | < 0.24 µM | > 100 µM |  |
| N#C/C(=N\OCc1ccccc1)c1nc2ccccc2s1 | 20 µM (≈ 5.87 µg/mL) |  |  |
| COC(=O)c1ccc2nc(/C(C#N)=N/OC(=O)N(C)C)oc2c1 | < 0.24 µM | 7.05 µM |  |
| CN(C)C(=O)O/N=C(\C#N)c1nc2cc(Br)ccc2o1 | < 0.24 µM |  |  |
| CN(C)C(=O)O/N=C(\C#N)c1nc2ccc(C(F)(F)F)cc2o1 | < 0.24 µM | 46.3 µM |  |
| O/N=C(/c1nc2ccccc2s1)C1CCCC1 | > 125 µM | 83.5 µM |  |
| Cc1nnc(/C(=N\O)c2nc3ccccc3s2)o1 | 160 µM (≈ 41.6 µg/mL) |  |  |
| CN(C)C(=O)CO/N=C(\C#N)c1nc2ccccc2s1 | > 160 µM |  |  |
| CO[C@H]1/C=C/O[C@@]2(C)Oc3c(C)c(O)c4c(O)c(c(/C=N/N5CCN(C)CC5)c(O)c4c3C2=O)NC(=O)/C(C)=C\C=C\[C@H](C)[C@H](O)[C@@H](C)[C@@H](O)[C@@H](C)[C@H](OC(C)=O)[C@@H]1C [RIFAMPIN] | 0.009 µM (≈ 0.00741 µg/mL) |  |  |
| Cc1ccc2nc(/C(C#N)=N/O)oc2c1 | > 160 µM | > 100 µM | Drug degradation [15]: Unstable; Activity [3]: inactive |
| CN(C)C(=O)O/N=C(\C#N)c1ccccc1 | 9.4 µM (≈ 2.04 µg/mL) |  |  |
| [O-][n+]1onc(-c2nc3ccccc3s2)c1-c1nc2ccccc2s1 | > 50 µM |  | solubility kinetic [7]: < 5 µM |
| CC(=O)Nc1ccc2nc(/C(C#N)=N/OC(=O)N(C)C)oc2c1 | 5.2 µM (≈ 1.64 µg/mL) | > 100 µM |  |
| O/N=C(\c1cnccn1)c1nc2ccccc2s1 | 3.6 µM (≈ 0.923 µg/mL) | 11.7 µM |  |
| CN(C)C(=O)O/N=C(\C#N)c1nc2ccc([N+](=O)[O-])cc2o1 | < 0.24 µM | 46.8 µM |  |
| CN(C)C(=O)O/N=C(\C#N)c1ccccn1 | 9.4 µM (≈ 2.05 µg/mL) |  | solubility kinetic [7]: 175 µM (≈ 38.2 µg/mL) |
| O/N=C(\c1cnco1)c1nc2ccccc2s1 | 50 µM (≈ 12.3 µg/mL) | > 100 µM |  |
| N#C/C(=N\O)c1nc2ccccc2s1 | > 160 µM | > 100 µM |  |
| Cc1ccc2oc(/C(C#N)=N/OC(=O)N(C)C)nc2c1 | < 0.24 µM | > 100 µM |  |
| OC(O)(c1nc2ccccc2s1)C(F)(F)F | > 50 µM |  | solubility kinetic [7]: 184 µM (≈ 45.9 µg/mL) |
| Cc1cnc(/C(=N\O)c2nc3ccccc3s2)s1 | 3.13 µM (≈ 0.862 µg/mL) | 29 µM |  |
| Nc1nonc1-c1nc2ccccc2s1 | > 50 µM |  | solubility kinetic [7]: 5 µM (≈ 1.09 µg/mL) |
| CCOC(=O)CO/N=C(\C#N)c1nc2ccccc2s1 | > 160 µM |  |  |
| CN(C)C(=O)O/N=C(\C#N)c1nc2ccccc2o1 | 0.3 µM (≈ 0.0775 µg/mL) | > 100 µM | remaining at 0.5 h [4]: > 99%; MIC [5]: > 125 µM; MIC [6]: > 125 µM; Drug degradation [15]: Unstable; solubility kinetic [7]: 18 µM (≈ 4.65 µg/mL); MIC [8]: > 125 µM; MIC [9]: > 125 µM; remaining at 0.5 h [10]: 98%; MIC [11]: > 125 µM; remaining at 0.5 h [12]: > 99%; remaining at 40 min [16]: 60%; MIC [13]: 0.6 µM (≈ 0.155 µg/mL); IC50 [17]: > 33 µM; MIC [14]: > 125 µM; Activity [3]: inactive |
| CN(C)C(=O)O/N=C(\C#N)c1nc2ccc(Br)cc2o1 | < 0.24 µM | > 100 µM |  |
| N#C/C(=N\OCc1ccncc1)c1nc2ccccc2s1 | 20 µM (≈ 5.89 µg/mL) |  |  |
| CN(C)C(=O)O/N=C(\C#N)c1nc2ccc(Cl)cc2o1 | < 0.24 µM | > 100 µM | Drug degradation [18]: Unstable; Activity [19]: Active; Activity [20]: Dose-Dependent Effect; Activity [3]: inactive |
